Laboratory results published in ChEMBL document CHEMBL2440040, “Synthesis of 4″-O-desosaminyl clarithromycin derivatives and their anti-bacterial activities” (2013).
Values after ≈ are worked out from the molar mass of the structure shown.

Columns and labels:
Assay type in all cases: functional
Streptococcus pneumoniae [1] = assay: Antibacterial activity against erythromycin-sensitive Streptococcus pneumoniae 12-8 by broth microdilution method
Summary of the method: (§1)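 Strains obtained from the Institute of Medicinal Biotechnology, Academy of Medical Sciences & Peking Union Medical College. MIC determined in vitro by broth microdilution following NCCLS recommendations.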

Streptococcus pyogenes [2] = assay: Antibacterial activity against erythromycin-sensitive Streptococcus pyogenes ATCC 19625 by broth microdilution method; summary of the method: as §1
[3] = test system: Staphylococcus epidermidis; assay: Antibacterial activity against methicillin-sensitive Staphylococcus epidermidis 11-20 by broth microdilution method; summary of the method: as §1
Streptococcus pneumoniae [4] = assay: Antibacterial activity against erythromycin-sensitive Streptococcus pneumoniae 12-10 by broth microdilution method; summary of the method: as §1
Staphylococcus aureus [5] = assay: Antibacterial activity against methicillin-resistant Staphylococcus aureus 12-31 by broth microdilution method
[6] = test system: Staphylococcus epidermidis; assay: Antibacterial activity against methicillin-sensitive Staphylococcus epidermidis 12-5 by broth microdilution method; summary of the method: as §1
[7] = test system: Staphylococcus epidermidis; assay: Antibacterial activity against methicillin-resistant Staphylococcus epidermidis 12-4 by broth microdilution method
Streptococcus pneumoniae [8] = assay: Antibacterial activity against erythromycin-sensitive Streptococcus pneumoniae 12-1 by broth microdilution method; summary of the method: as §1
Streptococcus pyogenes [9] = assay: Antibacterial activity against erythromycin-resistant Streptococcus pyogenes 11-2 by broth microdilution method
Staphylococcus aureus [10] = assay: Antibacterial activity against methicillin-sensitive Staphylococcus aureus 12-32 by broth microdilution method; summary of the method: as §1
Streptococcus pneumoniae [11] = assay: Antibacterial activity against erythromycin-sensitive Streptococcus pneumoniae 12-14 by broth microdilution method; summary of the method: as §1
Streptococcus pneumoniae [12] = assay: Antibacterial activity against erythromycin-resistant Streptococcus pneumoniae 12-5 by broth microdilution method
Staphylococcus aureus [13] = assay: Antibacterial activity against methicillin-sensitive Staphylococcus aureus ATCC 29213 by broth microdilution method; summary of the method: as §1
Streptococcus pneumoniae [14] = assay: Antibacterial activity against erythromycin-resistant Streptococcus pneumoniae 12-6 by broth microdilution method
Streptococcus pneumoniae [15] = assay: Antibacterial activity against erythromycin-sensitive Streptococcus pneumoniae 12-4 by broth microdilution method
[16] = test system: Staphylococcus epidermidis; assay: Antibacterial activity against methicillin-resistant Staphylococcus epidermidis 12-11 by broth microdilution method
[17] = test system: Staphylococcus epidermidis; assay: Antibacterial activity against methicillin-sensitive Staphylococcus epidermidis ATCC 12228 by broth microdilution method; summary of the method: as §1

| SMILES | MIC (Streptococcus pneumoniae [1]) [µg/mL] | MIC (Streptococcus pyogenes [2]) [µg/mL] | MIC [3] [µg/mL] | MIC (Streptococcus pneumoniae [4]) [µg/mL] | MIC (Staphylococcus aureus [5]) [µg/mL] | MIC [6] [µg/mL] | MIC [7] [µg/mL] | MIC (Streptococcus pneumoniae [8]) [µg/mL] | MIC (Streptococcus pyogenes [9]) [µg/mL] | MIC (Staphylococcus aureus [10]) [µg/mL] | MIC (Streptococcus pneumoniae [11]) [µg/mL] | MIC (Streptococcus pneumoniae [12]) [µg/mL] | MIC (Staphylococcus aureus [13]) [µg/mL] | MIC (Streptococcus pneumoniae [14]) [µg/mL] | MIC (Streptococcus pneumoniae [15]) [µg/mL] | MIC [16] [µg/mL] | MIC [17] [µg/mL] |
| --- | --- | --- | --- | --- | --- | --- | --- | --- | --- | --- | --- | --- | --- | --- | --- | --- | --- |
| CC[C@H]1OC(=O)[C@H](C)[C@@H](O[C@H]2C[C@@](C)(OC)[C@@H](O)[C@H](C)O2)[C@H](C)[C@@H](O[C@@H]2O[C@H](C)C[C@H](N(C)C)[C@H]2O)[C@](C)(OC)C[C@@H](C)C(=O)[C@H](C)[C@@H](O)[C@]1(C)O [CLARITHROMYCIN] | 1 (≈ 1.34 µM) | ≤ 1 | 8 (≈ 10.7 µM) | 1 (≈ 1.34 µM) | > 32 | ≤ 1 | 32 (≈ 42.8 µM) | 1 (≈ 1.34 µM) | 4 (≈ 5.35 µM) | 4 (≈ 5.35 µM) | 1 (≈ 1.34 µM) | > 32 | ≤ 1 | > 32 | 2 (≈ 2.67 µM) | 4 (≈ 5.35 µM) | ≤ 1 |
| CC[C@H]1OC(=O)[C@H](C)[C@@H](O[C@H]2C[C@@](C)(OC)[C@@H](O[C@@H]3O[C@H](C)[C@@H](O)[C@H](N(C)C)[C@H]3OC(=O)c3ccccc3)[C@H](C)O2)[C@H](C)[C@@H](O[C@@H]2O[C@H](C)C[C@H](N(C)C)[C@H]2O)[C@@](C)(OC)C[C@@H](C)C(=O)[C@H](C)[C@@H](O)[C@]1(C)O | 4 (≈ 3.9 µM) | 8 (≈ 7.8 µM) | 32 (≈ 31.2 µM) | 16 (≈ 15.6 µM) | > 32 | 32 (≈ 31.2 µM) | 16 (≈ 15.6 µM) | > 32 | > 32 | > 32 | 16 (≈ 15.6 µM) | 32 (≈ 31.2 µM) | 16 (≈ 15.6 µM) | > 32 | 32 (≈ 31.2 µM) | 16 (≈ 15.6 µM) | > 32 |
| CC[C@H]1OC(=O)[C@H](C)[C@@H](O[C@H]2C[C@@](C)(OC)[C@@H](O[C@@H]3O[C@H](C)[C@@H](O)[C@H](N(C)C)[C@H]3OC(=O)c3ccccc3)[C@H](C)O2)[C@H](C)[C@@H](O[C@@H]2O[C@H](C)C[C@H](N(C)C)[C@H]2O)[C@@](C)(OC)C[C@@H](C)C(=O)[C@H](C)[C@H]2OC(=O)O[C@@]21C | 1 (≈ 0.951 µM) | 1 (≈ 0.951 µM) | 4 (≈ 3.8 µM) | 2 (≈ 1.9 µM) | > 32 | 2 (≈ 1.9 µM) | 8 (≈ 7.61 µM) | 1 (≈ 0.951 µM) | 32 (≈ 30.4 µM) | 2 (≈ 1.9 µM) | 2 (≈ 1.9 µM) | 32 (≈ 30.4 µM) | 2 (≈ 1.9 µM) | 32 (≈ 30.4 µM) | 16 (≈ 15.2 µM) | ≤ 1 | 2 (≈ 1.9 µM) |
| CC[C@H]1OC(=O)[C@H](C)[C@@H](O[C@H]2C[C@@](C)(OC)[C@@H](O[C@@H]3O[C@H](C)[C@@H](OCc4ccccc4)[C@H](N(C)C)[C@H]3OC(=O)c3ccccc3)[C@H](C)O2)[C@H](C)[C@@H](O[C@@H]2O[C@H](C)C[C@H](N(C)C)[C@H]2O)[C@@](C)(OC)C[C@@H](C)C(=O)[C@H](C)[C@H]2OC(=O)O[C@@]21C | 16 (≈ 14 µM) | > 32 | > 32 | > 32 | > 32 | > 32 | > 32 | > 32 | > 32 | > 32 | > 32 | > 32 | > 32 | > 32 | > 32 | > 32 | > 32 |
| CC[C@H]1OC(=O)[C@H](C)C(=O)[C@H](C)[C@@H](O[C@@H]2O[C@H](C)C[C@H](N(C)C)[C@H]2O)[C@](C)(OC)C[C@@H](C)C(=O)[C@H](C)[C@H]2N(CCCCn3cnc(-c4cccnc4)c3)C(=O)O[C@]12C [TELITHROMYCIN] | ≤ 2 | ≤ 2 | ≤ 2 | ≤ 2 | > 64 | ≤ 2 | ≤ 2 | ≤ 2 | 2 (≈ 2.46 µM) | ≤ 2 | ≤ 2 | ≤ 2 | ≤ 2 | ≤ 2 | ≤ 2 | ≤ 2 | ≤ 2 |
| CC[C@H]1OC(=O)[C@H](C)[C@@H](O[C@H]2C[C@@](C)(OC)[C@@H](O[C@@H]3O[C@H](C)[C@@H](O)[C@H](N(C)C)[C@H]3O)[C@H](C)O2)[C@H](C)[C@@H](O[C@@H]2O[C@H](C)C[C@H](N(C)C)[C@H]2O)[C@@](C)(OC)C[C@@H](C)C(=O)[C@H](C)[C@H]2OC(=O)O[C@@]21C | 1 (≈ 1.06 µM) | 2 (≈ 2.11 µM) | 16 (≈ 16.9 µM) | 1 (≈ 1.06 µM) | > 32 | 16 (≈ 16.9 µM) | 32 (≈ 33.8 µM) | 2 (≈ 2.11 µM) | 16 (≈ 16.9 µM) | 32 (≈ 33.8 µM) | 2 (≈ 2.11 µM) | 16 (≈ 16.9 µM) | 16 (≈ 16.9 µM) | 16 (≈ 16.9 µM) | 4 (≈ 4.22 µM) | 16 (≈ 16.9 µM) | 32 (≈ 33.8 µM) |
| CC[C@H]1OC(=O)[C@H](C)[C@@H](O[C@H]2C[C@@](C)(OC)[C@@H](O[C@@H]3O[C@H](C)[C@@H](OCc4ccccc4)[C@H](N(C)C)[C@H]3O)[C@H](C)O2)[C@H](C)[C@@H](O[C@@H]2O[C@H](C)C[C@H](N(C)C)[C@H]2O)[C@@](C)(OC)C[C@@H](C)C(=O)[C@H](C)[C@H]2OC(=O)O[C@@]21C | 2 (≈ 1.93 µM) | 2 (≈ 1.93 µM) | 16 (≈ 15.4 µM) | 1 (≈ 0.964 µM) | > 32 | 16 (≈ 15.4 µM) | > 32 | 2 (≈ 1.93 µM) | > 32 | 16 (≈ 15.4 µM) | 4 (≈ 3.86 µM) | 32 (≈ 30.8 µM) | 16 (≈ 15.4 µM) | 32 (≈ 30.8 µM) | 32 (≈ 30.8 µM) | 16 (≈ 15.4 µM) | > 32 |
| CC[C@H]1OC(=O)[C@H](C)[C@@H](O[C@H]2C[C@@](C)(OC)[C@@H](O[C@@H]3O[C@H](C)[C@@H](O)[C@H](N(C)C)[C@H]3OC(=O)c3ccccc3)[C@H](C)O2)[C@H](C)[C@@H](O[C@@H]2O[C@H](C)C[C@H](N(C)C)[C@H]2O)[C@@](C)(OC)C[C@@H](C)C(=O)/C(C)=C/[C@]1(C)O | 16 (≈ 15.9 µM) | 1 (≈ 0.993 µM) | > 32 | > 32 | > 32 | 32 (≈ 31.8 µM) | > 32 | 1 (≈ 0.993 µM) | > 32 | > 32 | > 32 | > 32 | > 32 | > 32 | > 32 | 32 (≈ 31.8 µM) | 32 (≈ 31.8 µM) |
| CC[C@H]1OC(=O)[C@H](C)[C@@H](O[C@H]2C[C@@](C)(OC)[C@@H](O[C@@H]3O[C@H](C)[C@@H](OCc4ccccc4)[C@H](N(C)C)[C@H]3OC(=O)c3ccccc3)[C@H](C)O2)[C@H](C)[C@@H](O[C@@H]2O[C@H](C)C[C@H](N(C)C)[C@H]2O)[C@@](C)(OC)C[C@@H](C)C(=O)[C@H](C)[C@@H](O)[C@]1(C)O | 2 (≈ 1.79 µM) | > 32 | > 32 | 16 (≈ 14.3 µM) | > 32 | > 32 | > 32 | > 32 | > 32 | > 32 | 32 (≈ 28.7 µM) | 32 (≈ 28.7 µM) | > 32 | 32 (≈ 28.7 µM) | 32 (≈ 28.7 µM) | > 32 | > 32 |
